Laboratory results: ChEMBL document CHEMBL3046951, “Volatile constituents from the leaves of Callicarpa japonica Thunb. and their antibacterial activities” (2004)

Legend:
Type in all cases: functional
Escherichia coli [1] = test: Antimicrobial activity against Escherichia coli O157:H7 ATCC 43894 assessed as growth inhibition rate at 0.05 mg/l after 72 hr by spectrophotometry; conditions: O157:H7 ATCC 43894, 72 h, read-out: GI
Vibrio parahaemolyticus [2] = test: Antimicrobial activity against Vibrio parahaemolyticus ATCC 33844 assessed as growth inhibition rate at 3.4 mg/l after 72 hr by spectrophotometry; conditions: ATCC 33844, 72 h, read-out: GI
Summary of the method: (§1)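 Vibrio parahaemolyticus ATCC 33844 grown at 37 °C in tryptic soy broth with 3% (w/v) NaCl, using an 18 h subculture of a 24 h culture. Pure compounds (>95% purity) were tested. Bioscreen C optical density was read every 24 h for 72 h against a 10% Tween 80 control.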

Staphylococcus aureus [3] = test: Antimicrobial activity against Staphylococcus aureus ATCC 25923 assessed as growth inhibition rate at 6.8 mg/l after 72 hr by spectrophotometry; conditions: ATCC 25923, 72 h, read-out: GI
Summary of the method: (§2)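 Staphylococcus aureus ATCC 25923 grown at 37 °C in tryptic soy broth, using an 18 h subculture of a 24 h culture. Individual leaf-volatile compounds (>95% purity) were tested. Bioscreen C optical density was recorded every 24 h for 72 h and compared with a 10% Tween 80 control.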

Bacillus cereus [4] = test: Antimicrobial activity against Bacillus cereus ATCC 11778 assessed as growth inhibition rate at 0.68 mg/l after 72 hr by spectrophotometry; conditions: ATCC 11778, 72 h, read-out: GI
Summary of the method: (§3)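 Pure volatile compounds (purity >95%; one at 90%) were tested against B. cereus ATCC 11778. The strain was grown at 30 °C in nutrient broth for 24 h, then subcultured for 18 h. Optical density was read in a Bioscreen C every 24 h for 72 h, with 10% Tween 80 as the control.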

Vibrio parahaemolyticus [5] = test: Antimicrobial activity against Vibrio parahaemolyticus ATCC 33844 assessed as growth inhibition rate at 0.025 mg/l after 72 hr by spectrophotometry; conditions: ATCC 33844, 72 h, read-out: GI
Bacillus cereus [6] = test: Antimicrobial activity against Bacillus cereus ATCC 11778 assessed as growth inhibition rate at 0.025 mg/l after 72 hr by spectrophotometry; conditions: ATCC 11778, 72 h, read-out: GI; summary of the method: as §3
Listeria monocytogenes [7] = test: Antimicrobial activity against Listeria monocytogenes ATCC 19111 assessed as growth inhibition rate at 0.025 mg/l after 72 hr by spectrophotometry; conditions: ATCC 19111, 72 h, read-out: GI
Summary of the method: (§4)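 L. monocytogenes was grown at 30 °C in tryptic soy broth, subcultured for 18 h, and exposed to pure volatile compounds (>95% purity). Growth was followed by Bioscreen C optical density every 24 h for 72 h against a 10% Tween 80 control.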

Bacillus cereus [8] = test: Antimicrobial activity against Bacillus cereus ATCC 11778 assessed as growth inhibition rate at 3.4 mg/l after 72 hr by spectrophotometry; conditions: ATCC 11778, 72 h, read-out: GI; summary of the method: as §3
Vibrio parahaemolyticus [9] = test: Antimicrobial activity against Vibrio parahaemolyticus ATCC 33844 assessed as growth inhibition rate at 0.68 mg/l after 72 hr by spectrophotometry; conditions: ATCC 33844, 72 h, read-out: GI; summary of the method: as §1
Salmonella typhimurium [10] = test: Antimicrobial activity against Salmonella enterica subsp. enterica serovar Typhimurium ATCC 14028 assessed as growth inhibition rate at 0.025 mg/l after 72 hr by spectrophotometry; conditions: ATCC 14028, 72 h, read-out: GI
Summary of the method: (§5)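 Salmonella Typhimurium ATCC 14028 grown in nutrient broth at 30 °C, precultured 24 h, then subcultured 1:100 for 18 h before testing. Single volatile compounds (>95% pure) were added. OD was read every 24 h over 72 h in a Bioscreen C, with 10% Tween 80 as the comparison control.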

Listeria monocytogenes [11] = test: Antimicrobial activity against Listeria monocytogenes ATCC 19111 assessed as growth inhibition rate at 0.05 mg/l after 72 hr by spectrophotometry; conditions: ATCC 19111, 72 h, read-out: GI; summary of the method: as §4
Bacillus cereus [12] = test: Antimicrobial activity against Bacillus cereus ATCC 11778 assessed as growth inhibition rate at 0.12 mg/l after 72 hr by spectrophotometry; conditions: ATCC 11778, 72 h, read-out: GI; summary of the method: as §3
Salmonella typhimurium [13] = test: Antimicrobial activity against Salmonella enterica subsp. enterica serovar Typhimurium ATCC 14028 assessed as growth inhibition rate at 0.12 mg/l after 72 hr by spectrophotometry; conditions: ATCC 14028, 72 h, read-out: GI; summary of the method: as §5
Escherichia coli [14] = test: Antimicrobial activity against Escherichia coli O157:H7 ATCC 43894 assessed as growth inhibition rate at 0.68 mg/l after 72 hr by spectrophotometry; conditions: O157:H7 ATCC 43894, 72 h, read-out: GI
Escherichia coli [15] = test: Antimicrobial activity against Escherichia coli O157:H7 ATCC 43894 assessed as growth inhibition rate at 3.4 mg/l after 72 hr by spectrophotometry; conditions: O157:H7 ATCC 43894, 72 h, read-out: GI
Vibrio parahaemolyticus [16] = test: Antimicrobial activity against Vibrio parahaemolyticus ATCC 33844 assessed as growth inhibition rate at 6.8 mg/l after 72 hr by spectrophotometry; conditions: ATCC 33844, 72 h, read-out: GI; summary of the method: as §1
Bacillus cereus [17] = test: Antimicrobial activity against Bacillus cereus ATCC 11778 assessed as growth inhibition rate at 0.05 mg/l after 72 hr by spectrophotometry; conditions: ATCC 11778, 72 h, read-out: GI; summary of the method: as §3
Staphylococcus aureus [18] = test: Antimicrobial activity against Staphylococcus aureus ATCC 25923 assessed as growth inhibition rate at 3.4 mg/l after 72 hr by spectrophotometry; conditions: ATCC 25923, 72 h, read-out: GI; summary of the method: as §2
Listeria monocytogenes [19] = test: Antimicrobial activity against Listeria monocytogenes ATCC 19111 assessed as growth inhibition rate at 0.68 mg/l after 72 hr by spectrophotometry; conditions: ATCC 19111, 72 h, read-out: GI; summary of the method: as §4
Escherichia coli [20] = test: Antimicrobial activity against Escherichia coli O157:H7 ATCC 43894 assessed as growth inhibition rate at 6.8 mg/l after 72 hr by spectrophotometry; conditions: O157:H7 ATCC 43894, 72 h, read-out: GI
Salmonella typhimurium [21] = test: Antimicrobial activity against Salmonella enterica subsp. enterica serovar Typhimurium ATCC 14028 assessed as growth inhibition rate at 0.05 mg/l after 72 hr by spectrophotometry; conditions: ATCC 14028, 72 h, read-out: GI; summary of the method: as §5
Salmonella typhimurium [22] = test: Antimicrobial activity against Salmonella enterica subsp. enterica serovar Typhimurium ATCC 14028 assessed as growth inhibition rate at 6.8 mg/l after 72 hr by spectrophotometry; conditions: ATCC 14028, 72 h, read-out: GI; summary of the method: as §5
Listeria monocytogenes [23] = test: Antimicrobial activity against Listeria monocytogenes ATCC 19111 assessed as growth inhibition rate at 0.12 mg/l after 72 hr by spectrophotometry; conditions: ATCC 19111, 72 h, read-out: GI; summary of the method: as §4
Staphylococcus aureus [24] = test: Antimicrobial activity against Staphylococcus aureus ATCC 25923 assessed as growth inhibition rate at 0.025 mg/l after 72 hr by spectrophotometry; conditions: ATCC 25923, 72 h, read-out: GI
Staphylococcus aureus [25] = test: Antimicrobial activity against Staphylococcus aureus ATCC 25923 assessed as growth inhibition rate at 0.05 mg/l after 72 hr by spectrophotometry; conditions: ATCC 25923, 72 h, read-out: GI
Listeria monocytogenes [26] = test: Antimicrobial activity against Listeria monocytogenes ATCC 19111 assessed as growth inhibition rate at 6.8 mg/l after 72 hr by spectrophotometry; conditions: ATCC 19111, 72 h, read-out: GI; summary of the method: as §4
Escherichia coli [27] = test: Antimicrobial activity against Escherichia coli O157:H7 ATCC 43894 assessed as growth inhibition rate at 0.025 mg/l after 72 hr by spectrophotometry; conditions: O157:H7 ATCC 43894, 72 h, read-out: GI
Escherichia coli [28] = test: Antimicrobial activity against Escherichia coli O157:H7 ATCC 43894 assessed as growth inhibition rate at 0.12 mg/l after 72 hr by spectrophotometry; conditions: O157:H7 ATCC 43894, 72 h, read-out: GI
Salmonella typhimurium [29] = test: Antimicrobial activity against Salmonella enterica subsp. enterica serovar Typhimurium ATCC 14028 assessed as growth inhibition rate at 0.68 mg/l after 72 hr by spectrophotometry; conditions: ATCC 14028, 72 h, read-out: GI; summary of the method: as §5
Vibrio parahaemolyticus [30] = test: Antimicrobial activity against Vibrio parahaemolyticus ATCC 33844 assessed as growth inhibition rate at 0.05 mg/l after 72 hr by spectrophotometry; conditions: ATCC 33844, 72 h, read-out: GI
Salmonella typhimurium [31] = test: Antimicrobial activity against Salmonella enterica subsp. enterica serovar Typhimurium ATCC 14028 assessed as growth inhibition rate at 3.4 mg/l after 72 hr by spectrophotometry; conditions: ATCC 14028, 72 h, read-out: GI; summary of the method: as §5
Vibrio parahaemolyticus [32] = test: Antimicrobial activity against Vibrio parahaemolyticus ATCC 33844 assessed as growth inhibition rate at 0.12 mg/l after 72 hr by spectrophotometry; conditions: ATCC 33844, 72 h, read-out: GI
Listeria monocytogenes [33] = test: Antimicrobial activity against Listeria monocytogenes ATCC 19111 assessed as growth inhibition rate at 3.4 mg/l after 72 hr by spectrophotometry; conditions: ATCC 19111, 72 h, read-out: GI; summary of the method: as §4
Bacillus cereus [34] = test: Antimicrobial activity against Bacillus cereus ATCC 11778 assessed as growth inhibition rate at 6.8 mg/l after 72 hr by spectrophotometry; conditions: ATCC 11778, 72 h, read-out: GI; summary of the method: as §3
Staphylococcus aureus [35] = test: Antimicrobial activity against Staphylococcus aureus ATCC 25923 assessed as growth inhibition rate at 0.12 mg/l after 72 hr by spectrophotometry; conditions: ATCC 25923, 72 h, read-out: GI
Staphylococcus aureus [36] = test: Antimicrobial activity against Staphylococcus aureus ATCC 25923 assessed as growth inhibition rate at 0.68 mg/l after 72 hr by spectrophotometry; conditions: ATCC 25923, 72 h, read-out: GI; summary of the method: as §2

`C/C=C/C=C/C=O` [2,4-HEXADIENAL] showed an inhibition of growth at 0.05 µg/mL (Escherichia coli [1]) of 0.5%, an inhibition of growth at 3.4 µg/mL (Vibrio parahaemolyticus [2]) of 98.9% and an inhibition of growth at 6.8 µg/mL (Staphylococcus aureus [3]) of 90.9%. For the same molecule, the inhibition of growth at 0.68 µg/mL (Bacillus cereus [4]) was 45.3%, the inhibition of growth at 0.025 µg/mL (Vibrio parahaemolyticus [5]) was 6.2% and the inhibition of growth at 0.025 µg/mL (Bacillus cereus [6]) was 10.3%. It also gave an inhibition of growth at 0.025 µg/mL (Listeria monocytogenes [7]) of 3.9%, an inhibition of growth at 3.4 µg/mL (Bacillus cereus [8]) of 67.3% and an inhibition of growth at 0.68 µg/mL (Vibrio parahaemolyticus [9]) of 20.3%. The inhibition of growth at 0.025 µg/mL (Salmonella typhimurium [10]) was 13.2%, the inhibition of growth at 0.05 µg/mL (Listeria monocytogenes [11]) was 3.9% and the inhibition of growth at 0.12 µg/mL (Bacillus cereus [12]) was 10.8%. The inhibition of growth at 0.12 µg/mL (Salmonella typhimurium [13]) was 12.2%, the inhibition of growth at 0.68 µg/mL (Escherichia coli [14]) was 1.9% and the inhibition of growth at 3.4 µg/mL (Escherichia coli [15]) was 12.7%. For the same molecule, the inhibition of growth at 6.8 µg/mL (Vibrio parahaemolyticus [16]) was 99.1%, the inhibition of growth at 0.05 µg/mL (Bacillus cereus [17]) was 9.5% and the inhibition of growth at 3.4 µg/mL (Staphylococcus aureus [18]) was 89.4%. The inhibition of growth at 0.68 µg/mL (Listeria monocytogenes [19]) was 9.2%, the inhibition of growth at 6.8 µg/mL (Escherichia coli [20]) was 20.2% and the inhibition of growth at 0.05 µg/mL (Salmonella typhimurium [21]) was 12.9%. The inhibition of growth at 6.8 µg/mL (Salmonella typhimurium [22]) was 80.6%, the inhibition of growth at 0.12 µg/mL (Listeria monocytogenes [23]) was 7.5% and the inhibition of growth at 0.025 µg/mL (Staphylococcus aureus [24]) was 7.8%. The inhibition of growth at 0.05 µg/mL (Staphylococcus aureus [25]) was 5.3%, the inhibition of growth at 6.8 µg/mL (Listeria monocytogenes [26]) was 41.4% and the inhibition of growth at 0.025 µg/mL (Escherichia coli [27]) was 0.3%. For the same molecule, the inhibition of growth at 0.12 µg/mL (Escherichia coli [28]) was 2.1%, the inhibition of growth at 0.68 µg/mL (Salmonella typhimurium [29]) was 18.4% and the inhibition of growth at 0.05 µg/mL (Vibrio parahaemolyticus [30]) was 5.8%. It also gave an inhibition of growth at 3.4 µg/mL (Salmonella typhimurium [31]) of 45.1%, an inhibition of growth at 0.12 µg/mL (Vibrio parahaemolyticus [32]) of 10.4% and an inhibition of growth at 3.4 µg/mL (Listeria monocytogenes [33]) of 32.4%. For the same molecule, the inhibition of growth at 6.8 µg/mL (Bacillus cereus [34]) was 100%, the inhibition of growth at 0.12 µg/mL (Staphylococcus aureus [35]) was 6.9% and the inhibition of growth at 0.68 µg/mL (Staphylococcus aureus [36]) was 8.8%.
